pIC50: −log10 of the molar value.
What was measured:
Format in all cases: functional, cell-based
[1] = tested on: MCF7; assay: Cytotoxicity against human MCF7 cells after 2 days by MTT assay; conditions: MCF7, 48 h
How it was run: (§1)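 Cells grown in RPMI-1640 and seeded in 96-well plates for 4 h before sample addition. Test samples were tested at four concentrations, with 37 °C incubation for 2 days. MTT solution (5 mg/mL) was then added for a further 4 h. Formazan was dissolved in 10% SDS in 0.01 M HCl and absorbance read at 550 nm. IC50 determined; 5-fluorouracil served as positive control.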

[2] = tested on: A549; assay: Cytotoxicity against human A549 cells after 2 days by MTT assay; conditions: A549, 48 h; how it was run: as §1
[3] = tested on: HeLa; assay: Cytotoxicity against human HeLa cells after 2 days by MTT assay; conditions: 48 h; how it was run: as §1
[4] = tested on: HT-29; assay: Cytotoxicity against human HT-29 cells after 2 days by MTT assay; conditions: HT-29, 48 h; how it was run: as §1

CC(=O)OC[C@H]1O[C@H](O[C@]2(COC(C)=O)O[C@H](CO)[C@@H](O)[C@@H]2OC(=O)/C=C/c2ccc(O)cc2)[C@H](O)[C@@H](OC(C)=O)[C@@H]1O
pIC50 [1]: 5.84 | pIC50 [2]: 5.59 | pIC50 [3]: 5.88 | pIC50 [4]: 5.68

CC(=O)OC[C@H]1O[C@H](O[C@]2(COC(C)=O)O[C@H](CO)[C@@H](O)[C@@H]2OC(=O)/C=C/c2ccc(O)cc2)[C@H](O)[C@@H](O)[C@@H]1OC(C)=O
pIC50 [1]: 5.91 | pIC50 [2]: 6.31 | pIC50 [3]: 6.01 | pIC50 [4]: 5.83

CC(=O)OC[C@H]1O[C@H](O[C@]2(CO)O[C@H](CO)[C@@H](O)[C@@H]2OC(=O)/C=C/c2ccc(O)cc2)[C@H](O)[C@@H](OC(C)=O)[C@@H]1OC(C)=O
pIC50 [1]: 5.53 | pIC50 [2]: 5.83 | pIC50 [3]: 5.42 | pIC50 [4]: 5.56

CC(=O)OC[C@H]1O[C@H](O[C@]2(CO)O[C@H](CO)[C@@H](O)[C@@H]2OC(=O)/C=C/c2ccc(O)cc2)[C@H](OC(C)=O)[C@@H](OC(C)=O)[C@@H]1O
pIC50 [1]: 6.01 | pIC50 [2]: 5.95 | pIC50 [3]: 5.36 | pIC50 [4]: 5.61

COc1cc(/C=C/C(=O)O[C@H]2[C@H](O)[C@@H](CO)O[C@@]2(COC(C)=O)O[C@H]2O[C@H](COC(C)=O)[C@@H](O)[C@H](O)[C@H]2OC(C)=O)ccc1O
pIC50 [1]: 6.11 | pIC50 [2]: 6.35 | pIC50 [3]: 5.96 | pIC50 [4]: 6.34

CC(=O)OC[C@H]1O[C@H](O[C@]2(COC(C)=O)O[C@H](CO)[C@@H](O)[C@@H]2OC(=O)/C=C/c2ccc(O)cc2)[C@H](OC(C)=O)[C@@H](O)[C@@H]1O
pIC50 [1]: 5.46 | pIC50 [2]: 5.49 | pIC50 [3]: 5.60 | pIC50 [4]: 5.40

O=c1[nH]cc(F)c(=O)[nH]1 [FLUOROURACIL]
pIC50 [4]: 4.76

CC(=O)OC[C@H]1O[C@H](O[C@]2(COC(C)=O)O[C@H](CO)[C@@H](OC(C)=O)[C@@H]2OC(=O)/C=C/c2ccc(O)cc2)[C@H](O)[C@@H](O)[C@@H]1O
pIC50 [1]: 6.21 | pIC50 [2]: 6.54 | pIC50 [3]: 6.96 | pIC50 [4]: 6.74

From ChEMBL document CHEMBL3259818, “Tomensides A-D, new antiproliferative phenylpropanoid sucrose esters from Prunus tomentosa leaves” (Bioorg Med Chem Lett, 2014)
